pIC50: −log10 of the molar value. Where only a bound is given, the exact number is not on record here.

Experiment [1] concerns the target Disintegrin and metalloproteinase domain-containing protein 17 (Homo sapiens, UniProt P78536). The experiment in a line: Inhibition of human recombinant TACE using MCA-Pro-Leu-Ala-Gln-Ala-Val-Dpa-Arg-Ser-Ser-Ser-Arg-NH2 as substrate preincubated for 10 mins measured by fluorescence analysis. An outline of the steps:
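Recombinant human TACE was assayed with its fluorogenic peptide substrate in 25 mM Tris-HCl pH 9, 1.25 μM Zn(OAc)₂, 0.005% Brij-35. Enzyme was 1–10 nM and substrate 4–10 μM. Enzyme was preincubated 10 min with varying inhibitor concentrations, and IC50 came from at least duplicate runs.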

For experiment [2], the species on record is Rattus norvegicus. The experiment in a line: Chondroprotective activity in Sprague-Dawley rat cartilage assessed as inhibition of MMP13-mediated C1,C2 release at 0.5 mg/joint, ia measured on day 7 by ELISA. It counts as functional. An outline of the steps:
(§1)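 Male Sprague-Dawley rats (175−200 g, three per group) received one IA injection of 50 μL PBS holding 10 mg/mL suspension (sonicated, vortexed) into right knee. They were killed at 1, 7, 14 or 21 days, and tibial cartilage was collected. Cartilage was then challenged with 10 μg/mL APMA-activated human MMP-13 for 24 h at 37 °C in Tris pH 7.5. The reaction was stopped with 10 mM EDTA, and released C1,2C was measured by ELISA. Vehicle cartilage incubated with or without MMP-13 defined 100% and 0%.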

The next experiment addresses Neutrophil collagenase (Homo sapiens, UniProt P22894). The experiment in a line: Inhibition of human recombinant MMP8 using MCA-Pro-Leu-Gly-Leu-Dpa-Ala-Arg-NH2.AcOH as substrate preincubated for 10 mins measured by fluorescence analysis. In short, it runs like this: (§2)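 Catalytic domains of recombinant human MMPs were assayed with fluorogenic OmniMMP substrate in 50 mM Tris-HCl pH 7.5, 150 mM NaCl, 5 mM CaCl₂, 0.05% Brij-35. Enzyme was 1–10 nM and substrate 4–10 μM, optimized per assay. Enzyme was preincubated 10 min with varying inhibitor concentrations, and IC50 was calculated from runs done at least in duplicate.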

The species entered for experiment [3] is Rattus norvegicus. The experiment in a line: Chondroprotective activity in Sprague-Dawley rat cartilage assessed as inhibition of MMP13-mediated C1,C2 release at 0.5 mg/joint, ia measured on day 14 by ELISA. It counts as functional. In short, it runs like this:
as §1
(In general: In an ELISA, binding on a coated surface is turned into a signal by an enzyme label.)

Another experiment has as its target T1, Matrilysin (Homo sapiens, UniProt P09237).
T1 sequence (P09237 whole entry): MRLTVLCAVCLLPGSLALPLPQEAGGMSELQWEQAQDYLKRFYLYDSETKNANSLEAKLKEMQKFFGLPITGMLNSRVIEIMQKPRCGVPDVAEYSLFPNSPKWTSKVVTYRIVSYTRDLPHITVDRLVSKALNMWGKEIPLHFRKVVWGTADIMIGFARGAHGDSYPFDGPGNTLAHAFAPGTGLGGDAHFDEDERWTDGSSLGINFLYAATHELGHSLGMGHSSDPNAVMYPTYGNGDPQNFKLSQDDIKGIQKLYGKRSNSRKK
The experiment in a line: Inhibition of human recombinant MMP7 using MCA-Pro-Leu-Gly-Leu-Dpa-Ala-Arg-NH2.AcOH as substrate preincubated for 10 mins measured by fluorescence analysis. An outline of the steps: as §2

Another experiment addresses Stromelysin-1 (Homo sapiens, UniProt P08254). The experiment in a line: Inhibition of human recombinant MMP3 using MCAArg-Pro-Lys-Pro-Val-Glu-Nva-Trp-Arg-Lys(DNP)-NH2 as substrate preincubated for 10 mins measured by fluorescence analysis. In short, it runs like this: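 Catalytic domain of recombinant human MMP-3 was assayed with NFF-3 fluorogenic substrate in 50 mM MES pH 6.0, 10 mM CaCl₂, 0.05% Brij-35. Enzyme was 1–10 nM and substrate 4–10 μM. Enzyme was preincubated 10 min with varying inhibitor concentrations, and IC50 came from at least duplicate runs.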

A further experiment deals with Cartilage tissue. The experiment in a line: Inhibition of collagen degradation in bovine articular cartilage assessed as inhibition of interlukein-1alpha/oncostatin M-induced C1,C2 release measured after 11 days by ELISA. Type of experiment: functional, tissue-based. The following applies: Bos taurus, 264 h. In short, it runs like this: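 Freshly isolated bovine articular cartilage pieces (~3 mm²) were stimulated with 5 ng/mL IL-1α plus 50 ng/mL OSM, with or without compound, for 11 days. Medium was refreshed twice weekly. Collagen degradation products in the conditioned medium were quantified by C1,2C ELISA.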

The species named for experiment [4] is Rattus norvegicus. Kind of experiment: Chondroprotective activity in Sprague-Dawley rat cartilage assessed as inhibition of MMP13-mediated C1,C2 release at 0.5 mg/joint, ia measured after 24 hrs by ELISA. It counts as functional. An outline of the steps: as §1
The target of the next experiment is T2, Interstitial collagenase (Homo sapiens, UniProt P03956).
T2 sequence (P03956 whole entry): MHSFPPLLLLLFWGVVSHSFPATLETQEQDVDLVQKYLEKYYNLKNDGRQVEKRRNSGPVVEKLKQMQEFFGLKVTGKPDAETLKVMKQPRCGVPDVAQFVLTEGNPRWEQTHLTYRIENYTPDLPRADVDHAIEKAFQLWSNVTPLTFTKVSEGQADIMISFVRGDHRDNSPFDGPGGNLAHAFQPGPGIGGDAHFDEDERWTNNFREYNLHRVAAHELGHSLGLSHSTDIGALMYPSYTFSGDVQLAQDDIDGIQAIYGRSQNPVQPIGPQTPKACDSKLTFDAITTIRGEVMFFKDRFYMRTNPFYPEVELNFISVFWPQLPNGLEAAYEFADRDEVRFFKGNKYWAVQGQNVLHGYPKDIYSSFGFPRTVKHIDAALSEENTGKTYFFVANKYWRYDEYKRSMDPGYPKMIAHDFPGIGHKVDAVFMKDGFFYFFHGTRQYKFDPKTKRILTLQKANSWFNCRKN
The experiment in a line: Inhibition of human recombinant MMP1 using MCA-Pro-Leu-Gly-Leu-Dpa-Ala-Arg-NH2.AcOH as substrate preincubated for 10 mins measured by fluorescence analysis. An outline of the steps: as §2

For experiment [5], the target named is 72 kDa type IV collagenase (Homo sapiens, UniProt P08253). The experiment in a line: Inhibition of human recombinant MMP2 using MCA-Pro-Leu-Gly-Leu-Dpa-Ala-Arg-NH2.AcOH as substrate preincubated for 10 mins measured by fluorescence analysis. In short, it runs like this: as §2
Experiment [6] concerns the target Matrix metalloproteinase-14 (Homo sapiens, UniProt P50281). Kind of experiment: Inhibition of human recombinant MMP14 using MCA-Pro-Leu-Gly-Leu-Dpa-Ala-Arg-NH2.AcOH as substrate preincubated for 10 mins measured by fluorescence analysis. An outline of the steps:
as §2

For experiment [7], the target named is Matrix metalloproteinase-9 (Homo sapiens, UniProt P14780). The experiment in a line: Inhibition of human recombinant MMP9 using MCA-Pro-Leu-Gly-Leu-Dpa-Ala-Arg-NH2.AcOH as substrate preincubated for 10 mins measured by fluorescence analysis. An outline of the steps: as §2
For experiment [8], the target named is T3, A disintegrin and metalloproteinase with thrombospondin motifs 4 (Homo sapiens, UniProt O75173).
T3 sequence (O75173 whole entry): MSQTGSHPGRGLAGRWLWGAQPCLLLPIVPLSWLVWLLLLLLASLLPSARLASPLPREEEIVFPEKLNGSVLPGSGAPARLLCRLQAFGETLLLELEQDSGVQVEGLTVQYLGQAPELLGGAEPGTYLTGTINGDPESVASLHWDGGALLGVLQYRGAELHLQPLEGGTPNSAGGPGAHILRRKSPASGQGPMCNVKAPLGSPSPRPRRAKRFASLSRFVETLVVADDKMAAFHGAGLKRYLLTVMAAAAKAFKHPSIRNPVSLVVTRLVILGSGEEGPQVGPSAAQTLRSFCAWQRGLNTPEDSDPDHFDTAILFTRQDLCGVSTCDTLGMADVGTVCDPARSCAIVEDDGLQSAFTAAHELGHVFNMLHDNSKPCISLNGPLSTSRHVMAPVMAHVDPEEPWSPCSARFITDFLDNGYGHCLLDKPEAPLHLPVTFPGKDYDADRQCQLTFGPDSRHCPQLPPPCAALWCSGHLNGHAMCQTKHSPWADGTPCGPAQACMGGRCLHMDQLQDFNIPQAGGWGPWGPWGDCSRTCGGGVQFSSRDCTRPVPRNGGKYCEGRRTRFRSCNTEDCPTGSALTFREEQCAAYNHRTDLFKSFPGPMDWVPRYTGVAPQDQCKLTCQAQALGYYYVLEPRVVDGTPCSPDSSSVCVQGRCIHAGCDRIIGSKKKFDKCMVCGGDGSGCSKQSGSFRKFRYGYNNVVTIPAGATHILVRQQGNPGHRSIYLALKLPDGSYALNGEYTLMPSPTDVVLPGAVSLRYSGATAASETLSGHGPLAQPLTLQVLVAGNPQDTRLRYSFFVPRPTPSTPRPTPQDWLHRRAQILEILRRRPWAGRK
The experiment in a line: Inhibition of human recombinant aggrecanase 1 using aggrecan-IGD as substrate measured after 15 mins by ELISA. In short, it runs like this: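 Aggrecanase-1 was run in 50 mM Tris-HCl pH 7.5, 150 mM NaCl, 5 mM CaCl₂, 0.05% Brij-35, with 100 nM recombinant human aggrecan interglobular domain as substrate, for 15 min at 37 °C. The reaction was stopped with EDTA, and ARGSVIL neoepitopes were quantified by ELISA.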

A further experiment concerns the target Collagenase 3 (Homo sapiens, UniProt P45452). The experiment in a line: Inhibition of human recombinant MMP13 using MCA-Pro-Cha-Gly-Nva-His-Ala-Dpa-NH2 as substrate preincubated for 10 mins measured by fluorescence analysis. An outline of the steps:
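Catalytic domain of recombinant human MMP-13 was assayed with fluorogenic substrate in 50 mM Tris-HCl pH 7.5, 150 mM NaCl, 5 mM CaCl₂, 0.05% Brij-35. Enzyme was 1–10 nM and substrate 4–10 μM. It was preincubated 10 min with varying inhibitor concentrations, and IC50 came from at least duplicate runs.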

Experiment [9] has as its target Macrophage metalloelastase (Homo sapiens, UniProt P39900). The experiment in a line: Inhibition of human recombinant MMP12 using MCA-Pro-Leu-Gly-Leu-Dpa-Ala-Arg-NH2.AcOH as substrate preincubated for 10 mins measured by fluorescence analysis. An outline of the steps: as §2

Sequence of Disintegrin and metalloproteinase domain-containing protein 17 (P78536 whole entry, the tested form may be a part): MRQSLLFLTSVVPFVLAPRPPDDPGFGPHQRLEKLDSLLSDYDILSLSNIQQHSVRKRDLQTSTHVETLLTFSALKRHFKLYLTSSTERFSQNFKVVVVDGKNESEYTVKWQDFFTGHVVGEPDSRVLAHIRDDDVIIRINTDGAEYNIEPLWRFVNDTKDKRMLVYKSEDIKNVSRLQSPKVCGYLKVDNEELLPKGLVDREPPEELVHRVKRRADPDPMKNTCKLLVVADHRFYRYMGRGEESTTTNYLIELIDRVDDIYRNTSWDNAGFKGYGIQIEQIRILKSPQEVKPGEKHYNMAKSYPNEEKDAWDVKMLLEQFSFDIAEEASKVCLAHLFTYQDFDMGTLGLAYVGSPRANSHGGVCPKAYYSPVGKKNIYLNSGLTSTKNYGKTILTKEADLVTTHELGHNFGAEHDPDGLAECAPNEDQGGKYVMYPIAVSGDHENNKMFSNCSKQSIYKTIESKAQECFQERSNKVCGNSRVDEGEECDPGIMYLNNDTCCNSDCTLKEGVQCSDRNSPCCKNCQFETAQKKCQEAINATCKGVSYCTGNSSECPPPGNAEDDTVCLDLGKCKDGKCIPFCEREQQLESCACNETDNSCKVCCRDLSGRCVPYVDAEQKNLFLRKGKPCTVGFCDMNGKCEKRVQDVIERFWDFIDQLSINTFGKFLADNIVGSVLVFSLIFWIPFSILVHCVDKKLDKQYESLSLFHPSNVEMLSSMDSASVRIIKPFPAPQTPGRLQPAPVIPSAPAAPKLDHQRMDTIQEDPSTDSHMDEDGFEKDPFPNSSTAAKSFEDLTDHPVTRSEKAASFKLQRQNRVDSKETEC
Sequence of Neutrophil collagenase (P22894 whole entry, the tested form may be a part): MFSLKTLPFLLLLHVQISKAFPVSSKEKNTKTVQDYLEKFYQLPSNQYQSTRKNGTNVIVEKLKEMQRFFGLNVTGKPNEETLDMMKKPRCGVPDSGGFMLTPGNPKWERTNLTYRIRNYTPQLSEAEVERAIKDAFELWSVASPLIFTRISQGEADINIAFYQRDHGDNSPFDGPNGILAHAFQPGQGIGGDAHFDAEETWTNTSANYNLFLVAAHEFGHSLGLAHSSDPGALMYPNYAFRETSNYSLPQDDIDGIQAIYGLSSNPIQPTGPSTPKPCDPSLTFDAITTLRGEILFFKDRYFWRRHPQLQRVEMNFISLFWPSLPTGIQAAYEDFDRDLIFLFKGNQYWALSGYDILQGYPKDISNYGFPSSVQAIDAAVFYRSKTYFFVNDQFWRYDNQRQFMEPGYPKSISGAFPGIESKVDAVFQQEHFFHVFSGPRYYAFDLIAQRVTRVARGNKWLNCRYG
Sequence of Macrophage metalloelastase (P39900 whole entry): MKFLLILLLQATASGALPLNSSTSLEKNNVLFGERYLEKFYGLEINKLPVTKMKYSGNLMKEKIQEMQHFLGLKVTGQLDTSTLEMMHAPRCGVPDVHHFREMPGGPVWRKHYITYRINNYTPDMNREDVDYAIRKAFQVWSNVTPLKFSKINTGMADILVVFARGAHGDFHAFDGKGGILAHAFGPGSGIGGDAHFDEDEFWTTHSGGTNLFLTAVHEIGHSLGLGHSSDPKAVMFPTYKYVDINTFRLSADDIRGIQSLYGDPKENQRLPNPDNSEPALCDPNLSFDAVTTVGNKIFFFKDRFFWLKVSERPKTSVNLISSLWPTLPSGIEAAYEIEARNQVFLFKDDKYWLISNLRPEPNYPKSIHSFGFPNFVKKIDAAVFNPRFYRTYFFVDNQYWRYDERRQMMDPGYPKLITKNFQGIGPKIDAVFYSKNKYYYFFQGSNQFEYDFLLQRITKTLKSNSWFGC
Sequence of Stromelysin-1 (P08254 whole entry, the tested form may be a part): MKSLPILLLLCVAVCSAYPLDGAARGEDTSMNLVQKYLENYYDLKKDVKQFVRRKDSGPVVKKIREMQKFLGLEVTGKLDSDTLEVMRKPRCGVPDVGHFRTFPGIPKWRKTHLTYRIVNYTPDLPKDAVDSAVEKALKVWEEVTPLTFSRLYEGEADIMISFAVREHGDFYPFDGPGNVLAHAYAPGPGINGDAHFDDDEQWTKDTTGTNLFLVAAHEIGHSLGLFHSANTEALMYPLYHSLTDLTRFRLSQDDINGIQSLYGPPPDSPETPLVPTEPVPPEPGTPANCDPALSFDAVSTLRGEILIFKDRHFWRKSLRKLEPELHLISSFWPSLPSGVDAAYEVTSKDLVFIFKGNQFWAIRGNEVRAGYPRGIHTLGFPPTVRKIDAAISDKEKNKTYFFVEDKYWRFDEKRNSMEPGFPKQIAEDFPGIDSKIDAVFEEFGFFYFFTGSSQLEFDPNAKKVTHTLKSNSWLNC
Sequence of 72 kDa type IV collagenase (P08253 whole entry): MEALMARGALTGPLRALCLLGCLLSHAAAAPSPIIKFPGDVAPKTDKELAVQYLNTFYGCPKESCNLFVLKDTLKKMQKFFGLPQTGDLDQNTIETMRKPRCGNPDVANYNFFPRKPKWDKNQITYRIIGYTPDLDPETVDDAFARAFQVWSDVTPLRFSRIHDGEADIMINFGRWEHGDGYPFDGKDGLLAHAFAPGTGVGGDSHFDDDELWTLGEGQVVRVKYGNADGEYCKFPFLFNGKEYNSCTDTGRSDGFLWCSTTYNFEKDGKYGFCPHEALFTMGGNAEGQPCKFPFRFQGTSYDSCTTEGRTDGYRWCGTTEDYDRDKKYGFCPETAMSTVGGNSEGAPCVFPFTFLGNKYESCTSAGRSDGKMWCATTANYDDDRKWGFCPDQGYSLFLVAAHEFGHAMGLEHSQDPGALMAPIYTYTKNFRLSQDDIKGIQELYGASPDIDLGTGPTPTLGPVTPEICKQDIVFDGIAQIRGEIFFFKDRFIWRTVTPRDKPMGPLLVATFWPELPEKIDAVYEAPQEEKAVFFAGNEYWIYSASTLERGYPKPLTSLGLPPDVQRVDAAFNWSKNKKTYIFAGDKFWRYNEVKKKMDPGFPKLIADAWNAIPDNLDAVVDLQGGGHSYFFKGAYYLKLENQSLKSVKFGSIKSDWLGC
Sequence of Matrix metalloproteinase-9 (P14780 whole entry): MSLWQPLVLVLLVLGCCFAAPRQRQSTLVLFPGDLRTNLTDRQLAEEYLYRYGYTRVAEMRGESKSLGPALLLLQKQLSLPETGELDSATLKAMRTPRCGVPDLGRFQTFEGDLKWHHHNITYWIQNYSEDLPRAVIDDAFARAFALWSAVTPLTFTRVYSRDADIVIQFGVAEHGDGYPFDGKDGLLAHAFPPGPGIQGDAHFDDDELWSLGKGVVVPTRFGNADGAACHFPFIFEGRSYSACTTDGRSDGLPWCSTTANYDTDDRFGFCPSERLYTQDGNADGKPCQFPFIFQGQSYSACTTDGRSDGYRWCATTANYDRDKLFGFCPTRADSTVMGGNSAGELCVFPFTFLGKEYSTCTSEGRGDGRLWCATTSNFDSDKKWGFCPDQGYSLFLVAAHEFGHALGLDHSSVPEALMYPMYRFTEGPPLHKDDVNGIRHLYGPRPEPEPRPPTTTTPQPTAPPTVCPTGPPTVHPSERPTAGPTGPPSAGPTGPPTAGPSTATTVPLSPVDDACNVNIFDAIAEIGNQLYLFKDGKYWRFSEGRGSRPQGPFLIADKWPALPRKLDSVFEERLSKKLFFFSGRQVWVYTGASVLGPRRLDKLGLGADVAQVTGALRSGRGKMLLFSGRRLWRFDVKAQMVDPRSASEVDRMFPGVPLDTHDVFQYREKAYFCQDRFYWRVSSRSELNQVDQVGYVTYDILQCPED

Broadly, the pIC50 is the IC50 on a negative log10 scale, so that one unit is a factor of ten. Take `Cc1c(C(=O)O)ccc2c1CC[C@@H]2NC(=O)c1cc(C(=O)NCc2ccc(F)c(C(F)(F)F)c2)nc2c(F)cnn12`: the negative-log IC50 (pIC50) in [1] was less than 4.70; at Neutrophil collagenase it was less than 4.70; at Matrilysin, less than 4.70; at Stromelysin-1 it was 4.82; in the experiment with Cartilage tissue it was 8.30; on Interstitial collagenase, less than 4.70. Further, the pIC50 in [5] was less than 4.70; in experiment [6], less than 4.70; in [7] it was less than 4.70; in experiment [8], 5.15; at Collagenase 3, 8.89; in experiment [9], less than 4.70. In addition, the results for the “inhibition (INH)” value in the experiment filed under Rattus norvegicus [2], in the experiment listed under Rattus norvegicus [3] and in the experiment filed under Rattus norvegicus [4] were 60%, 0% and 95%, respectively.

The values are drawn from ChEMBL document CHEMBL2046313, “Discovery and evaluation of a non-Zn chelating, selective matrix metalloproteinase 13 (MMP-13) inhibitor for potential intra-articular treatment of osteoarthritis” (J Med Chem, 2012).
